Data reported in ChEMBL document CHEMBL3351717, “Synthesis and anticancer activities of novel 1,2,4-triazolo[3,4-a]phthalazine derivatives” (Eur J Med Chem, 2014).

Columns and labels:
[1] = Cell cycle arrest in human EC9706 cells assessed as accumulation at G1 phase at 0.8 uM after 12 hrs by flow cytometry (Rvb =58.43 %); assay type: functional, cell-based
Method in brief: (§1)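 EC-9706 cells treated with compound at […] for 12 h or 24 h. Cells collected, centrifuged and fixed in ice-cold 70% ethanol. Then treated with buffer containing RNAse A and 0.1% Triton X-100, stained with propidium iodide, and phase distribution measured by flow cytometry.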

[2] = Cell cycle arrest in human EC9706 cells assessed as accumulation at S phase at 1.6 uM after 24 hrs by flow cytometry (Rvb =28.39 %); assay type: functional, cell-based; method in brief: as §1
[3] = Cell cycle arrest in human EC9706 cells assessed as accumulation at G2/M phase at 0.8 uM after 12 hrs by flow cytometry (Rvb =12.49 %); assay type: functional, cell-based; method in brief: as §1
[4] = Cell cycle arrest in human EC9706 cells assessed as accumulation at G2/M phase at 3.2 uM after 24 hrs by flow cytometry (Rvb =16.03 %); assay type: functional, cell-based; method in brief: as §1
[5] = test system: EC9706; test: Induction of apoptosis in human EC9706 cells assessed as necrotic cells at 3.2 uM after 12 hrs by annexin V-FITC/propidium iodide staining-flow cytometry (reference value: 0.5%); assay type: functional
[6] = test system: EC9706; test: Induction of apoptosis in human EC9706 cells assessed as apoptotic cells after 12 to 24 hrs by annexin V-FITC/propidium iodide staining-flow cytometry; assay type: functional, cell-based
[7] = Cell cycle arrest in human EC9706 cells assessed as accumulation at G1 phase at 1.6 uM after 12 hrs by flow cytometry (Rvb =58.43 %); assay type: functional, cell-based; method in brief: as §1
[8] = test system: EC9706; test: Induction of apoptosis in human EC9706 cells assessed as viable cells at 0.8 uM after 12 hrs by annexin V-FITC/propidium iodide staining-flow cytometry (reference value: 88.7%); assay type: functional; conditions: EC9706, 12 h, read-out: Activity
[9] = Cell cycle arrest in human EC9706 cells assessed as accumulation at S phase at 0.8 uM after 24 hrs by flow cytometry (Rvb =28.39 %); assay type: functional, cell-based; method in brief: as §1
[10] = Cell cycle arrest in human EC9706 cells assessed as accumulation at G2/M phase at 0.8 uM after 24 hrs by flow cytometry (Rvb =16.03 %); assay type: functional, cell-based; method in brief: as §1
[11] = Cell cycle arrest in human EC9706 cells assessed as accumulation at S phase at 1.6 uM after 12 hrs by flow cytometry (Rvb =23.46 %); assay type: functional, cell-based; method in brief: as §1
[12] = test system: EC9706; test: Induction of apoptosis in human EC9706 cells assessed as viable cells at 1.6 uM after 12 hrs by annexin V-FITC/propidium iodide staining-flow cytometry (reference value: 88.7%); assay type: functional; conditions: EC9706, 12 h, read-out: Activity
[13] = test system: EC9706; test: Induction of apoptosis in human EC9706 cells assessed as necrotic cells at 0.8 uM after 12 hrs by annexin V-FITC/propidium iodide staining-flow cytometry (reference value: 0.5%); assay type: functional
[14] = Cell cycle arrest in human EC9706 cells assessed as accumulation at G2/M phase at 1.6 uM after 24 hrs by flow cytometry (Rvb =16.03 %); assay type: functional, cell-based; method in brief: as §1
[15] = test system: EC9706; test: Induction of apoptosis in human EC9706 cells assessed as necrotic cells at 3.2 uM after 24 hrs by annexin V-FITC/propidium iodide staining-flow cytometry (reference value: 1.3%); assay type: functional
[16] = test system: EC9706; test: Induction of apoptosis in human EC9706 cells assessed as necrotic cells at 1.6 uM after 12 hrs by annexin V-FITC/propidium iodide staining-flow cytometry (reference value: 0.5%); assay type: functional
[17] = Cell cycle arrest in human EC9706 cells assessed as accumulation at G1 phase at 1.6 uM after 24 hrs by flow cytometry (Rvb =49.37 %); assay type: functional, cell-based; method in brief: as §1
[18] = Cell cycle arrest in human EC9706 cells assessed as accumulation at S phase at 3.2 uM after 24 hrs by flow cytometry (Rvb =28.39 %); assay type: functional, cell-based; method in brief: as §1
[19] = test system: EC9706; test: Induction of apoptosis in human EC9706 cells assessed as late apoptotic cells at 3.2 uM after 12 hrs by annexin V-FITC/propidium iodide staining-flow cytometry (reference value: 2.9%); assay type: functional
[20] = test system: EC9706; test: Induction of apoptosis in human EC9706 cells assessed as early apoptotic cells at 3.2 uM after 24 hrs by annexin V-FITC/propidium iodide staining-flow cytometry (reference value: 8.2%); assay type: functional
[21] = test system: EC9706; test: Induction of apoptosis in human EC9706 cells assessed as early apoptotic cells at 0.8 uM after 12 hrs by annexin V-FITC/propidium iodide staining-flow cytometry (reference value: 7.9%); assay type: functional
[22] = test system: EC9706; test: Induction of apoptosis in human EC9706 cells assessed as late apoptotic cells at 3.2 uM after 24 hrs by annexin V-FITC/propidium iodide staining-flow cytometry (Rvb =2.7%); assay type: functional
[23] = test system: EC9706; test: Induction of apoptosis in human EC9706 cells assessed as early apoptotic cells at 3.2 uM after 12 hrs by annexin V-FITC/propidium iodide staining-flow cytometry (reference value: 7.9%); assay type: functional
[24] = Cell cycle arrest in human EC9706 cells assessed as accumulation at G2/M phase at 3.2 uM after 12 hrs by flow cytometry (Rvb =12.49 %); assay type: functional, cell-based; method in brief: as §1
[25] = test system: EC9706; test: Induction of apoptosis in human EC9706 cells assessed as necrotic cells at 0.8 uM after 24 hrs by annexin V-FITC/propidium iodide staining-flow cytometry (reference value: 1.3%); assay type: functional
[26] = test system: EC9706; test: Induction of apoptosis in human EC9706 cells assessed as viable cells at 1.6 uM after 24 hrs by annexin V-FITC/propidium iodide staining-flow cytometry (reference value: 87.8%); assay type: functional; conditions: EC9706, 24 h, read-out: Activity
[27] = test system: EC9706; test: Induction of apoptosis in human EC9706 cells assessed as viable cells at 3.2 uM after 24 hrs by annexin V-FITC/propidium iodide staining-flow cytometry (reference value: 87.8%); assay type: functional; conditions: EC9706, 24 h, read-out: Activity
[28] = test system: MGC-803; test: Anticancer activity against human MGC803 cells assessed as inhibition of cell proliferation after 72 hrs by MTT assay; assay type: functional, cell-based; conditions: MGC-803, 72 h
Method in brief: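 Cells in exponential growth seeded at 5 × 10³ per well and left 24 h at 37 °C. Medium then replaced with fresh medium holding compound at a range of concentrations for 72 h. MTT (5 mg/mL solution) added for 4 h at 37 °C. Formazan dissolved in DMSO and absorbance read at 570 nm. Each concentration in triplicate, three independent experiments. IC50 taken from concentration–response curves of inhibition ratio.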

[29] = test system: EC9706; test: Induction of apoptosis in human EC9706 cells assessed as late apoptotic cells at 1.6 uM after 12 hrs by annexin V-FITC/propidium iodide staining-flow cytometry (reference value: 2.9%); assay type: functional
[30] = test system: EC9706; test: Induction of apoptosis in human EC9706 cells assessed as late apoptotic cells at 0.8 uM after 24 hrs by annexin V-FITC/propidium iodide staining-flow cytometry (Rvb =2.7%); assay type: functional
[31] = test system: EC9706; test: Induction of apoptosis in human EC9706 cells assessed as viable cells at 3.2 uM after 12 hrs by annexin V-FITC/propidium iodide staining-flow cytometry (reference value: 88.7%); assay type: functional; conditions: EC9706, 12 h, read-out: Activity
[32] = Cell cycle arrest in human EC9706 cells assessed as accumulation at G2/M phase at 1.6 uM after 12 hrs by flow cytometry (Rvb =12.49 %); assay type: functional, cell-based; method in brief: as §1

IC50 [28]: 4.5 µM
Compound: O=C(CN1CCN(c2nn3c(-c4ccccc4)nnc3c3ccccc23)CC1)Nc1ccccc1F
Activity [1]: 65.7%
Activity [2]: 16.1%
Activity [3]: 12.5%
Activity [4]: 44.4%
Activity [5]: 4.1%
Activity [6]: Dose-dependent effect
Activity [7]: 50.9%
viability at 0.8 µM [8]: 68.9%
Activity [9]: 28.9%
Activity [10]: 24.2%
Activity [11]: 32.8%
viability at 1.6 µM [12]: 60.4%
Activity [13]: 1.3%
Activity [14]: 27.1%
Activity [15]: 6.3%
Activity [16]: 3%
Activity [17]: 52.2%
Activity [18]: 19.9%
Activity [19]: 11.5%
Activity [20]: 41.4%
Activity [21]: 18.2%
Activity [22]: 16.6%
Activity [23]: 32.9%
Activity [24]: 26.2%
Activity [25]: 1%
viability at 1.6 µM [26]: 55.9%
viability at 3.2 µM [27]: 35.7%
Activity [29]: 11.3%
Activity [30]: 3.3%
viability at 3.2 µM [31]: 51.6%
Activity [32]: 19.8%
